Measured values as given in ChEMBL document CHEMBL3351671, “Synthesis and anticancer activity of (E)-2-benzothiazole hydrazones” (Eur J Med Chem, 2014).

Assays:
MRC5 = assay: Cytotoxicity against human MRC5 cells after 72 hrs by MTT assay; type: cell-based; details: mrc5, 72 h
MDA-MB-435 = assay: Cytotoxicity against human MDA-MB-435 cells after 72 hrs by MTT assay; type: functional, cell-based; details: MDA-MB-435, 72 h
In short: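 Cells grown in DMEM with 10% fetal bovine serum, 2 mM glutamine, 100 U/mL penicillin and streptomycin at 37 °C under 5% CO₂. Compounds were dissolved in DMSO, diluted with water and incubated with cells for 72 h. […] Viability was read by MTT reduction to formazan. IC₅₀ with 95% confidence interval, triplicate experiments.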

[1] = Cytotoxicity against human HCT8 cells after 72 hrs by MTT assay; type: functional, cell-based; details: HCT-8, 72 h
In short: (§1)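 Cells grown in DMEM with 10% fetal bovine serum, 2 mM glutamine, 100 U/mL penicillin and streptomycin at 37 °C under 5% CO₂. Compounds were dissolved in DMSO, diluted with water and incubated with cells for 72 h. Viability was read by MTT reduction to formazan. IC₅₀ with 95% confidence interval, triplicate experiments.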

[2] = Cytotoxicity against human HL60 cells after 72 hrs by MTT assay; type: functional, cell-based; details: HL-60, 72 h; in short: as §1
[3] = Hemolytic toxicity in mouse erythrocytes assessed as induction of cell membrane disruption incubated for 30 mins by hemoglobin release based spectrophotometry; set-up: species or system Erythrocyte
In short: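 Erythrocytes were exposed to compounds (DMSO stock, water-diluted) for 30 min at room temperature, then centrifuged. Hemoglobin released into the supernatant was read at 540 nm. DMSO served as negative control and 1% Triton X-100 as positive control.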

| SMILES | Activity (MRC5) | IC50 (MDA-MB-435) | IC50 [1] | IC50 [2] | EC50 at 30 min [3] |
| --- | --- | --- | --- | --- | --- |
| Oc1ccc(/C=N/Nc2nc3ccccc3s2)c(O)c1 | Non-toxic | 14.4 µM | 3.43 µM | 1.89 µM | > 200 µg/mL |
| Oc1ccc(/C=N/Nc2nc3ccccc3s2)cc1 | Non-toxic | > 18.6 µM | > 18.6 µM | 4.6 µM | > 200 µg/mL |
| Brc1ccc(/C=N/Nc2nc3ccccc3s2)cc1 | – | > 15.1 µM | > 15.1 µM | > 15.1 µM | > 200 µg/mL |
| O=C(O)c1ccccc1/C=N/Nc1nc2ccccc2s1 | – | > 16.8 µM | > 16.8 µM | > 16.8 µM | > 200 µg/mL |
| Oc1cccc(/C=N/Nc2nc3ccccc3s2)c1O | Non-toxic | > 17.5 µM | 1.29 µM | 0.35 µM | > 200 µg/mL |
| Oc1ccc(O)c(/C=N/Nc2nc3ccccc3s2)c1 | Non-toxic | 6.27 µM | 11.2 µM | 0.59 µM | > 200 µg/mL |
| COc1cccc2c1C(=O)c1c(O)c3c(c(O)c1C2=O)C[C@@](O)(C(=O)CO)C[C@@H]3O[C@H]1C[C@H](N)[C@H](O)[C@H](C)O1 [DOXORUBICIN] | – | – | – | – | > 200 µg/mL |
| Oc1ccc(/C=N/Nc2nc3ccccc3s2)cc1O | Non-toxic | > 17.5 µM | > 17.5 µM | 13.6 µM | > 200 µg/mL |
| Cc1ccc(/C=N/Nc2nc3ccccc3s2)c(C)c1 | – | > 17.8 µM | > 17.8 µM | > 17.8 µM | > 200 µg/mL |
| Fc1ccc(/C=N/Nc2nc3ccccc3s2)c(F)c1 | – | > 17.3 µM | > 17.3 µM | > 17.3 µM | > 200 µg/mL |
| CN(C)c1ccc(/C=N/Nc2nc3ccccc3s2)cc1 | – | > 16.9 µM | > 16.9 µM | > 16.9 µM | > 200 µg/mL |
| C(=N\Nc1nc2ccccc2s1)/c1ccc(-c2ccccn2)cc1 | Non-toxic | > 15.1 µM | > 15.1 µM | 11.5 µM | > 200 µg/mL |
| COc1ccc(/C=N/Nc2nc3ccccc3s2)c(OC)c1 | – | > 16 µM | > 16 µM | > 16 µM | > 200 µg/mL |
| Clc1ccc(/C=N/Nc2nc3ccccc3s2)c(Cl)c1 | – | > 15.5 µM | > 15.5 µM | > 15.5 µM | > 200 µg/mL |
| COc1cc(/C=N/Nc2nc3ccccc3s2)ccc1O | – | > 16.7 µM | > 16.7 µM | > 16.7 µM | > 200 µg/mL |
| C(=N\Nc1nc2ccccc2s1)/c1ccc2c(c1)OCO2 | Non-toxic | > 16.8 µM | > 16.8 µM | 5.51 µM | > 200 µg/mL |
| O=[N+]([O-])c1ccc(O)c(/C=N/Nc2nc3ccccc3s2)c1 | Non-toxic | 14 µM | 13.5 µM | 1.65 µM | > 200 µg/mL |
| Clc1ccc(/C=N/Nc2nc3ccccc3s2)cc1 | – | > 17.4 µM | > 17.4 µM | > 17.4 µM | > 200 µg/mL |
